Like-named read-outs stand apart in the source and are kept apart here.
Assays:
Type in all cases: cell-based
[1] = target: KV (Kv1.3), human T cells (Homo sapiens, UniProt P22001); assay: whole-cell patch clamp, peak KV current
Method in brief: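 Peripheral T cells came from healthy donors' venous blood by Ficoll-Hypaque. Recording was whole-cell at 20–25°C in Ringer, with a 160 mM K+ aspartate/10 mM EGTA pipette (pH 7.2). Pulses of 200 ms went from −80 to +30 mV every 30 s. Each steroid was bath-applied at 60 μM. Percent inhibition of peak KV current is mean ± SD, ≥3 experiments.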

[2] = target: KCa (hKCa4), activated human T cells (Homo sapiens, UniProt O15554); assay: whole-cell patch clamp, KCa slope conductance near -80 mV
KCa (hKCa4), activated human T cells, sequence (O15554 whole entry): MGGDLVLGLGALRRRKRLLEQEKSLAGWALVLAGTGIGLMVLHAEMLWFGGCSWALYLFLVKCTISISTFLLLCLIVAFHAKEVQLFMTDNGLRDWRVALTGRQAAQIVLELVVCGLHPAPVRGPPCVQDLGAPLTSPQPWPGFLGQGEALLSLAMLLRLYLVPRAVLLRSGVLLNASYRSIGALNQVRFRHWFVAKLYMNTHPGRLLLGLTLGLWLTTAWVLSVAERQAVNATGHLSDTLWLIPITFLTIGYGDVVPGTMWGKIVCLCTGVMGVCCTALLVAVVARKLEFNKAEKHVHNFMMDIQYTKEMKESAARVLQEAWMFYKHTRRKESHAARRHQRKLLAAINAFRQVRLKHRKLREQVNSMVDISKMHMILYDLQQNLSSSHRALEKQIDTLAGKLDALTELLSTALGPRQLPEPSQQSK
Method in brief: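 Human T-cell blasts were made from Ficoll-isolated blood T cells with 10 μg/ml PHA. KCa was opened by dialysis with a pipette of 140 mM K+ aspartate, 7.8 mM CaCl2 and 10 mM EGTA (nominal 1 μM free Ca2+, pH 7.2). Ramps of 200 ms went from −120 to +50 mV every 30 s. Each compound was applied at 60 μM. Slope-conductance inhibition near −80 mV is mean ± SD, ≥3 experiments.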

Kv3.1 = target: T1, Kv3.1 (Mus musculus, UniProt P15388); assay: whole-cell patch clamp; details: read-out: % inhibition at 30 μM
T1 sequence (P15388 1-511): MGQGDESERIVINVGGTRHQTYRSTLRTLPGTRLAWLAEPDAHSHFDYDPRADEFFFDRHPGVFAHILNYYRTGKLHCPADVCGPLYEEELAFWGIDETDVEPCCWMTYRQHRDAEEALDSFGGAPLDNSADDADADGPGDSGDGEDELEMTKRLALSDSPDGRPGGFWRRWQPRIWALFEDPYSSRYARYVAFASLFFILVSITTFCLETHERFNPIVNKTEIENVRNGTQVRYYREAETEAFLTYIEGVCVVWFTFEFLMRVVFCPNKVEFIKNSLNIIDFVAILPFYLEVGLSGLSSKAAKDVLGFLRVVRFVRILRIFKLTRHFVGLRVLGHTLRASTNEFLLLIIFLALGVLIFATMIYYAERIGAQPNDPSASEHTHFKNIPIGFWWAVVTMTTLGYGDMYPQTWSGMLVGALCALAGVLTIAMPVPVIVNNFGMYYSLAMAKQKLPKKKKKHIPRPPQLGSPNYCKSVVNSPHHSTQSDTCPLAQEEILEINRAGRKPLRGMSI
Method in brief: (§1)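 Cell lines stably expressing each cloned KV channel, cultured in RPMI 1640 with 10% heat-inactivated FBS at 37°C and 5% CO2. Whole-cell currents were recorded at 20–25°C in mammalian Ringer. The pipette held 160 mM K+ aspartate, 10 mM EGTA, pH 7.2. Steps of 200 ms went from −80 to +30 mV every 30 s. Test compound was bath-applied at 30 μM. Inhibition of peak current is mean ± SD from ≥3 experiments.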

Kv1.4 = assay: whole-cell patch clamp; details: LTK cells; depolarizing pulses to +30 mV
Method in brief: as §1

Kv1.3 (cloned) = Kv1.3 (cloned) (Mus musculus, UniProt P16390); assay: whole-cell patch clamp; details: read-out: % inhibition at 30 μM
Kv1.3 (cloned), sequence (P16390 whole entry): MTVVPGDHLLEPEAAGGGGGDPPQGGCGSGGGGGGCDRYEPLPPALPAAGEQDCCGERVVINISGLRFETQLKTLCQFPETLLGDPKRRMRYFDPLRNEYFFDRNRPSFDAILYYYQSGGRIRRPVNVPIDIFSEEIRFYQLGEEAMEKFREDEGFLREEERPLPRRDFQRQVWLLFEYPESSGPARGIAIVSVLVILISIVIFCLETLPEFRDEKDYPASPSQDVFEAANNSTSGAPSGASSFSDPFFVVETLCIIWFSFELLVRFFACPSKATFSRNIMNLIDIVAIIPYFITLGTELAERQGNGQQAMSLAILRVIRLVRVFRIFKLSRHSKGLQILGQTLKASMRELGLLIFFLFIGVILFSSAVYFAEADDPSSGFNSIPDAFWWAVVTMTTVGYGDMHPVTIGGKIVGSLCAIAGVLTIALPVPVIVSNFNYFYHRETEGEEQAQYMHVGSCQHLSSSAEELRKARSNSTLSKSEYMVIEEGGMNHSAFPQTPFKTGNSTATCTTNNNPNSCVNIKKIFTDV
Method in brief: as §1

hSKM1 = hSKM1 (Homo sapiens, UniProt P35499); assay: whole-cell patch clamp, peak Na+ current; details: read-out: % inhibition at 30 μM
hSKM1, sequence (P35499 whole entry): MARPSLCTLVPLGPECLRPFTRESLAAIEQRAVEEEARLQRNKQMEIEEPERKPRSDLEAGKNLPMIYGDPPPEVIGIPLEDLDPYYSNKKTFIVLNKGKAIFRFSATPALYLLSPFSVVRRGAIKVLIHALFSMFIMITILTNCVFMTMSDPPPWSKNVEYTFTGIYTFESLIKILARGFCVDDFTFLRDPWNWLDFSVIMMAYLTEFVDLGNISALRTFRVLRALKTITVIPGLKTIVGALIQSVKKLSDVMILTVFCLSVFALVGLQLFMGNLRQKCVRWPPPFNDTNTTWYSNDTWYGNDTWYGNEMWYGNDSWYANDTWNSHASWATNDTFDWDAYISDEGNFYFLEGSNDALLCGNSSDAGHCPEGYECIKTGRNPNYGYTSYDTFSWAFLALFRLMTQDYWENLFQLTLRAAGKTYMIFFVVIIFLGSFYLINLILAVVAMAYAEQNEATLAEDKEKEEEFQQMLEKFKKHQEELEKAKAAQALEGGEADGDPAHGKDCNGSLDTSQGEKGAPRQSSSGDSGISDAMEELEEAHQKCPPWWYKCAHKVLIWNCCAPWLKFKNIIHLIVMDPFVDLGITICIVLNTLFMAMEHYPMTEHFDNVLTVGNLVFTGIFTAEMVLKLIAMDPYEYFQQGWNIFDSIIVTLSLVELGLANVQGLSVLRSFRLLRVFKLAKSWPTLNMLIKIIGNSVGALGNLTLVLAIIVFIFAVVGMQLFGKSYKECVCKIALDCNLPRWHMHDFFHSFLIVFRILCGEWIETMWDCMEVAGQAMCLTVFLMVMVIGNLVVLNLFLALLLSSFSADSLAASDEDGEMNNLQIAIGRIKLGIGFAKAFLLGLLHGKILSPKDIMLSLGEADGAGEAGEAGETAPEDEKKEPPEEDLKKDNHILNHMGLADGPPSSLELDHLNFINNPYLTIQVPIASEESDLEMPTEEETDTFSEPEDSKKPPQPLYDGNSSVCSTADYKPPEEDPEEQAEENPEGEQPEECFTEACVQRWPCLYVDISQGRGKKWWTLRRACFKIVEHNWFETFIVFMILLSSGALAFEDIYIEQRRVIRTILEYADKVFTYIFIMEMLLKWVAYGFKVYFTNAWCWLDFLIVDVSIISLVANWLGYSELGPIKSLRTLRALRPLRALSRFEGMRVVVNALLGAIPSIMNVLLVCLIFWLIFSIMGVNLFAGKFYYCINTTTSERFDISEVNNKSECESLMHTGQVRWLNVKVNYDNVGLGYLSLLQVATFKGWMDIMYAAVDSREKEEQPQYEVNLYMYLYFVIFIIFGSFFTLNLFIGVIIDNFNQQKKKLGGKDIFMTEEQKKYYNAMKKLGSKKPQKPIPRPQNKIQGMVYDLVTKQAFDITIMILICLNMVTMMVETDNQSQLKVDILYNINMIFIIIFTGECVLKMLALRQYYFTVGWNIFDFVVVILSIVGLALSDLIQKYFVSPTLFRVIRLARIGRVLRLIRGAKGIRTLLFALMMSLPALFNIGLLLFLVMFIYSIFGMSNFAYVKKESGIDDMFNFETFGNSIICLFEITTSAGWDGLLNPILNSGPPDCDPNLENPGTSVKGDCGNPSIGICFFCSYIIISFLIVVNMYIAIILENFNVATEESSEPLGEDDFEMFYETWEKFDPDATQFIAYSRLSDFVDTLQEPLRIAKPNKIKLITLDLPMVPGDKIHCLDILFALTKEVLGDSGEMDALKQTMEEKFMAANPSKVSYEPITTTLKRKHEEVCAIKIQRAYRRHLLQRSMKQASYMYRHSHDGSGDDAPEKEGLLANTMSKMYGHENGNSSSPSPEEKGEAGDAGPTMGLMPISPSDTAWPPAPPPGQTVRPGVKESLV
Method in brief: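 Cloned hSKM1 Na+ channel was expressed in a cultured cell line and recorded by whole-cell patch clamp at 20–25°C, with mammalian Ringer as bath. Peak Na+ current was taken at +10 mV. Test compound was applied at 30 μM. Percent inhibition is mean ± SD from at least three experiments.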

KV (Kv1.3), human T cells, sequence (P22001 whole entry): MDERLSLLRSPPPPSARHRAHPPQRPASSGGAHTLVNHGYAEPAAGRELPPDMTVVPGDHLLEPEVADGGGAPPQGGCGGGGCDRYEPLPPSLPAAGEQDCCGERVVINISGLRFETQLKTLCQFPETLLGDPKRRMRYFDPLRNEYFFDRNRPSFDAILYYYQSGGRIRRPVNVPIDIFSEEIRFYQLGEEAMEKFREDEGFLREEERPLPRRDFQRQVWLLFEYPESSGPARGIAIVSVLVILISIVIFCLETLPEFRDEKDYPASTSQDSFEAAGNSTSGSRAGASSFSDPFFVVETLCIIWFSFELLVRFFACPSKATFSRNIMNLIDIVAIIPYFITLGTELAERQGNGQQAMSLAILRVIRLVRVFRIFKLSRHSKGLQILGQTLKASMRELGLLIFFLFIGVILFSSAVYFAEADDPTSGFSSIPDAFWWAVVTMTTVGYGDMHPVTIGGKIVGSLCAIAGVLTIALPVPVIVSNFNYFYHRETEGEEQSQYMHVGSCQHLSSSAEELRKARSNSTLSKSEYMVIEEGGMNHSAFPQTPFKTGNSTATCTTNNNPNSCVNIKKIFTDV

## C[C@]12CCC(=O)C=C1CC[C@@H]1[C@@H]2[C@@H](O)C[C@]2(C=O)[C@@H](C(=O)CO)CC[C@@H]12 [Aldosterone]
[1]; read-out: Aldosterone
  inhibition at 60 µM: 12 ± 13%

## C[C@]12CCC(=O)C=C1CC[C@@H]1[C@@H]2[C@@H](O)C[C@@]2(C)[C@H]1CC[C@]2(O)C(=O)CO [Cortisol]
[1]; read-out: Cortisol
  inhibition at 60 µM: 13 ± 4%

## C[C@]12CC[C@H](O)CC1=CC[C@@H]1[C@@H]2CC[C@]2(C)C(=O)CC[C@@H]12 [DHEA]
[1]; read-out: DHEA
  inhibition at 60 µM: 10 ± 6%

## C[C@]12CC[C@@H]3c4ccc(O)cc4CC[C@H]3[C@@H]1CC[C@@H]2O [Estradiol]
[2]; read-out: Estradiol
  inhibition at 60 µM: 8 ± 10%
[1]; read-out: Estradiol
  inhibition at 60 µM: 24 ± 7%

## CC(=O)[C@@]1(O)CC[C@H]2[C@@H]3CCC4=CC(=O)CC[C@]4(C)[C@H]3CC[C@@]21C [OHP, 17α-hydroxy-4-pregnene-3,20-dione]
[1]; read-out: OHP
  inhibition at 60 µM: 12 ± 6%

## CC#C[C@]1(O)CC[C@H]2[C@@H]3CCC4=CC(=O)CCC4=C3[C@@H](c3ccc(N(C)C)cc3)C[C@@]21C [RU 486]
[2]; read-out: RU 486
  inhibition at 60 µM: 55 ± 12%
[1]; read-out: RU 486
  inhibition at 60 µM: 61 ± 15%

## C[C@]12CC[C@H]3[C@@H](CCC4=CC(=O)CC[C@@]43C)[C@@H]1CC[C@@H]2O [Testosterone]
[1]; read-out: Testosterone
  inhibition at 60 µM: 17 ± 12%

## CC(=O)[C@H]1CC[C@H]2[C@@H]3CCC4=CC(=O)CC[C@]4(C)[C@H]3CC[C@]12C [progesterone]
Kv3.1
  inhibition at 30 µM: 53 ± 3%
Kv1.4
  % inhibition at 30 μM: 23 ± 8%
Kv1.3 (cloned)
  inhibition at 30 µM: 44 ± 9%
[2]; read-out: Progesterone
  inhibition at 60 µM: 34 ± 11%
hSKM1
  inhibition at 30 µM: 11 ± 1%

Reference: article PMC2212508 (The Journal of Experimental Medicine, 1998)
